How the values were obtained:
Acetyl-CoA carboxylase = Acetyl-CoA carboxylase (Homo sapiens, UniProt Q13085+O00763); assay: Inhibition of human ACC1/2-mediated malonyl-CoA synthesis; format: protein assay
How it was run: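 Partially purified human liver ACC enzymes; read-out is malonyl-CoA synthesis by ACC1/2; IC50 taken as mean of at least two independent experiments.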

[1] = Metabolic stability in human liver microsomes assessed as compound remaining after 15 mins; format: ADME, Microsome; details: read-out: Stability
How it was run: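 Compound at […] incubated 15 min at 37 °C with human liver microsomes at 1 mg protein/mL. Cofactors: 1.5 mM glucose-6-phosphate, 0.16 mM NADP, 1 U/mL G6P dehydrogenase. Buffer: 250 mM phosphate, 2.4 mM MgCl2, 69 mM KCl. Parent measured by LC-MS/MS; % remaining relative to 0 min.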

[2] = Permeability by PAMPA method; format: ADME; details: read-out: permeability
How it was run: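 Parallel artificial membrane permeation at pH 6.2; effective permeability Pe reported in 10^-6 cm/s.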

[3] = Inhibition of human ACC in HepG2 cells assessed as decrease in fatty acid synthesis by [14C]acetate incorporation assay; format: cell-based
How it was run: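 HepG2 cells; fatty acid synthesis followed as loss of [14C]acetate incorporation into cellular lipids; IC50 derived.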

SMILES: CC(=O)N1CCC(C(=O)N2CCC(N3CCN(C(=O)c4cc(-c5ccccc5)nc(-c5ccc6c(c5)c(C)cn6C)c4)CC3)CC2)CC1
- IC50 (Acetyl-CoA carboxylase): 127 nM

SMILES: CC(=O)N1CCC(C(=O)N2CCC(N3CCN(C(=O)c4cc(-c5ccccc5)nc(-c5ccc6[nH]c(C)c(C)c6c5)c4)CC3)CC2)CC1
- IC50 (Acetyl-CoA carboxylase): 33 nM
- remaining at 0.25 h [1]: 99%

SMILES: CC(=O)N1CCC(C(=O)N2CCC(N3CCN(C(=O)c4cc(-c5ccccc5)nc(-c5ccc6c(c5)c(C)c(C)n6C)c4)CC3)CC2)CC1
- IC50 (Acetyl-CoA carboxylase): 105 nM

SMILES: CCc1c(C)[nH]c2ccc(-c3cc(C(=O)N4CCN(C5CCN(C(=O)C6CCN(C(C)=O)CC6)CC5)CC4)cc(-c4ccccc4)n3)cc12
- IC50 (Acetyl-CoA carboxylase): 169 nM

SMILES: CC(=O)N1CCC(C(=O)N2CCC(N3CCN(C(=O)c4cc(-c5ccccc5)nc(-c5ccc6[nH]c(C)c(C#N)c6c5)c4)CC3)CC2)CC1
- IC50 (Acetyl-CoA carboxylase): 9.7 nM

SMILES: CC(=O)N1CCC(C(=O)N2CCC(N3CCN(C(=O)c4cc(-c5ccccc5)nc(-c5ccc6[nH]c(CN(C)C)c(C)c6c5)c4)CC3)CC2)CC1
- IC50 (Acetyl-CoA carboxylase): 8.4 nM

SMILES: CC(=O)N1CCC(C(=O)N2CCC(N3CCN(C(=O)c4cc(-c5ccc(C(F)(F)F)cc5)nc(-c5ccc6[nH]ccc6c5)c4)CC3)CC2)CC1
- IC50 (Acetyl-CoA carboxylase): 72 nM

SMILES: CC(=O)N1CCC(C(=O)N2CCC(N3CCN(C(=O)c4cc(-c5ccc(C)c(F)c5)nc(-c5ccc6[nH]ccc6c5)c4)CC3)CC2)CC1
- IC50 (Acetyl-CoA carboxylase): 49 nM

SMILES: COc1ccc(-c2cc(C(=O)N3CCN(C4CCN(C(=O)C5CCN(C(C)=O)CC5)CC4)CC3)cc(-c3ccc4[nH]ccc4c3)n2)cc1OC
- IC50 (Acetyl-CoA carboxylase): 30 nM

SMILES: CC(=O)N1CCC(C(=O)N2CCC(N3CCN(C(=O)c4cc(-c5ccccc5)nc(-c5ccc6c(ccn6C)c5)c4)CC3)CC2)CC1
- IC50 (Acetyl-CoA carboxylase): 69 nM
- remaining at 0.25 h [1]: 85%

SMILES: CC(=O)N1CCC(C(=O)N2CCC(N3CCN(C(=O)c4cc(-c5ccccc5)nc(-c5ccc6[nH]c(C)cc6c5)c4)CC3)CC2)CC1
- IC50 (Acetyl-CoA carboxylase): 59 nM

SMILES: CC(=O)N1CCC(C(=O)N2CCC(N3CCN(C(=O)c4cc(-c5ccccc5)nc(-c5ccc6[nH]cc(C)c6c5)c4)CC3)CC2)CC1
- IC50 (Acetyl-CoA carboxylase): 36 nM
- remaining at 0.25 h [1]: 72%

SMILES: CC(=O)N1CCC(C(=O)N2CCC(N3CCN(C(=O)c4cc(-c5ccccc5)nc(-c5ccc6c(c5)cc(C)n6C)c4)CC3)CC2)CC1
- IC50 (Acetyl-CoA carboxylase): 117 nM

SMILES: CC(=O)N1CCC(C(=O)N2CCC(N3CCN(C(=O)c4cc(-c5ccccc5)nc(-c5ccc6cn[nH]c6c5)c4)CC3)CC2)CC1
- IC50 (Acetyl-CoA carboxylase): 57 nM

SMILES: CC(=O)N1CCC(C(=O)N2CCC(N3CCN(C(=O)c4cc(-c5ccccc5)nc(-c5ccc6c(c5)CC(=O)N6)c4)CC3)CC2)CC1
- IC50 (Acetyl-CoA carboxylase): 54 nM

SMILES: CC(=O)N1CCC(C(=O)N2CCC(N3CCN(C(=O)c4cc(-c5cccc(F)c5)nc(-c5ccc6[nH]ccc6c5)c4)CC3)CC2)CC1
- Papp [2]: 19.9 ×10⁻⁶ cm/s
- IC50 (Acetyl-CoA carboxylase): 33 nM

SMILES: CC(=O)N1CCC(C(=O)N2CCC(N3CCN(C(=O)c4cc(-c5ccc(F)cc5)nc(-c5ccc6[nH]ccc6c5)c4)CC3)CC2)CC1
- Papp [2]: 44.3 ×10⁻⁶ cm/s
- IC50 (Acetyl-CoA carboxylase): 48 nM

SMILES: CC(=O)N1CCC(C(=O)N2CCC(N3CCN(C(=O)c4cc(-c5cccc(C)c5)nc(-c5ccc6[nH]ccc6c5)c4)CC3)CC2)CC1
- Papp [2]: 28.1 ×10⁻⁶ cm/s
- IC50 (Acetyl-CoA carboxylase): 37 nM

SMILES: CC(=O)N1CCC(C(=O)N2CCC(N3CCN(C(=O)c4cc(-c5ccc(C)cc5)nc(-c5ccc6[nH]ccc6c5)c4)CC3)CC2)CC1
- Papp [2]: 39.8 ×10⁻⁶ cm/s
- IC50 (Acetyl-CoA carboxylase): 30 nM

SMILES: COc1cccc(-c2cc(C(=O)N3CCN(C4CCN(C(=O)C5CCN(C(C)=O)CC5)CC4)CC3)cc(-c3ccc4[nH]ccc4c3)n2)c1
- IC50 (Acetyl-CoA carboxylase): 32 nM

SMILES: COc1ccc(-c2cc(C(=O)N3CCN(C4CCN(C(=O)C5CCN(C(C)=O)CC5)CC4)CC3)cc(-c3ccc4[nH]ccc4c3)n2)cc1
- Papp [2]: 21.5 ×10⁻⁶ cm/s
- IC50 (Acetyl-CoA carboxylase): 21 nM

SMILES: CC(=O)N1CCC(C(=O)N2CCC(N3CCN(C(=O)c4cc(-c5cccc(C(F)(F)F)c5)nc(-c5ccc6[nH]ccc6c5)c4)CC3)CC2)CC1
- IC50 (Acetyl-CoA carboxylase): 100 nM

SMILES: CC(=O)N1CCC(C(=O)N2CCC(N3CCN(C(=O)c4cc(-c5ccccc5)nc(-c5ccc(C(N)=O)cc5)c4)CC3)CC2)CC1
- IC50 (Acetyl-CoA carboxylase): 80 nM

SMILES: CC(=O)N1CCC(C(=O)N2CCC(N3CCN(C(=O)c4cc(-c5ccccc5)nc(-c5ccc(CCO)cc5)c4)CC3)CC2)CC1
- IC50 (Acetyl-CoA carboxylase): 27 nM
- IC50 [3]: 1620 nM

SMILES: CC(=O)N1CCC(C(=O)N2CCC(N3CCN(C(=O)c4cc(-c5ccccc5)nc(-c5ccc(CC(=O)O)cc5)c4)CC3)CC2)CC1
- IC50 (Acetyl-CoA carboxylase): 75 nM

SMILES: CC(=O)N1CCC(C(=O)N2CCC(N3CCN(C(=O)c4cc(-c5ccccc5)nc(-c5ccc(OCCO)cc5)c4)CC3)CC2)CC1
- IC50 (Acetyl-CoA carboxylase): 47 nM

SMILES: CC(=O)N1CCC(C(=O)N2CCC(N3CCN(C(=O)c4cc(-c5ccccc5)nc(-c5ccc(CCCO)cc5)c4)CC3)CC2)CC1
- IC50 (Acetyl-CoA carboxylase): 70 nM

SMILES: CC(=O)N1CCC(C(=O)N2CCC(N3CCN(C(=O)c4cc(-c5ccccc5)nc(-c5ccc6[nH]ccc6c5)c4)CC3)CC2)CC1
- Papp [2]: 46.5 ×10⁻⁶ cm/s
- IC50 (Acetyl-CoA carboxylase): 55 nM
- remaining at 0.25 h [1]: 64%

SMILES: CC(=O)N1CCC(C(=O)N2CCC(N3CCN(C(=O)c4cc(-c5ccccc5)nc(-c5ccc6cc[nH]c6c5)c4)CC3)CC2)CC1
- IC50 (Acetyl-CoA carboxylase): 47 nM

SMILES: CC(=O)N1CCC(C(=O)N2CCC(N3CCN(C(=O)c4cc(-c5ccccc5)nc(-c5ccc6[nH]ncc6c5)c4)CC3)CC2)CC1
- IC50 (Acetyl-CoA carboxylase): 42 nM

SMILES: CC(=O)N1CCC(C(=O)N2CCC(N3CCN(C(=O)c4cc(-c5ccccc5)nc(-c5ccc(O)cc5)c4)CC3)CC2)CC1
- IC50 (Acetyl-CoA carboxylase): 47 nM

SMILES: CC(=O)N1CCC(C(=O)N2CCC(N3CCN(C(=O)c4cc(-c5ccccc5)nc(-c5cccc(CO)c5)c4)CC3)CC2)CC1
- IC50 (Acetyl-CoA carboxylase): 47 nM

SMILES: CC(=O)N1CCC(C(=O)N2CCC(N3CCN(C(=O)c4cc(-c5ccccc5)nc(-c5ccc(CO)cc5)c4)CC3)CC2)CC1
- IC50 (Acetyl-CoA carboxylase): 42 nM

Reference: ChEMBL document CHEMBL1177759, “Design and synthesis of disubstituted (4-piperidinyl)-piperazine derivatives as potent acetyl-CoA carboxylase inhibitors” (Bioorg Med Chem Lett, 2010)
